Experimental findings from PubChem BioAssay are described below.

The source made the active and inactive calls.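 The calls were made as follows, unless noted: active = fluorescence slope after compound addition differing from the mean of all tested samples at 99.7% confidence, mostly higher but some lower; inactive = the rest.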

A short description of assay [1]: inhibitors of TNFa-induced NFkB p65 translocation, primary screen, imaging, HUVEC, MLSMR starter and 10KST1 sets (AID 438;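 active = inhibition above 20% together with a positive visual image hit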;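 also: compound added about 3h40 before a 20 min TNFalpha stimulation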;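 as to inhibition: signal is the nuclear over cytoplasmic p65 intensity ratio per well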). To be noted: HUVEC TNFa-induced p65 nuclear translocation; cell count: measured here: nuclei count (cytotoxicity indicator), at 2.08 µM; inhibition: at 2 µM, stronger effect = higher value, 0% TNFa-plus-vehicle, 100% no-TNFa wells.
Assay [2] in a line: inhibitors of mutant huntingtin aggregation, primary screen, imaging, exon1htt(103Q)mCFP cells, high-content imaging (AID 483;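 active = visual image review flags a hit and inhibition of aggregation exceeds 20%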;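 also: compound exposure lasted 3 days before fixation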;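 as to nuclei count: percent of the per-plate median nuclei count of sample wells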). To be noted: exon1htt(103Q)mCFP cell line, aggregate imaging, at 2 µM; inhibition of aggregation: stronger effect = higher value; nuclei count: measured here: cell count, toxicity.
Assay [3] in a line: inhibitors of E-selectin induction by TNFa, primary screen, imaging, HUVEC, immunofluorescence, MLSMR starter and 10KST1 sets (AID 487;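 active = visually confirmed hit in the image check and inhibition above 20%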;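 as to inhibition: signal is fraction of cell area covered by stained E-selectin grains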;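 as to nuclei count: 100% = median nuclei count of all wells on the same plate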). Conditions: HUVEC TNFalpha-induced E-selectin immunofluorescence imaging, at 2 µM; inhibition: stronger effect = higher value; nuclei count: measured here: cell number, toxicity.
Assay [4] addresses Voltage-gated potassium channel subunit beta-2 (Rattus norvegicus) (UniProt P62483). The experiment in a line: KvBeta enzyme negative modulators, primary screen, biochemical, NADPH fluorescence (AID 622;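 active = fluorescence slope higher than the sample average by over 3 SD, cut at about -0.22 in these data, passing the limit was not always enough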;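 also: slope of raw intensity against log time taken from 70 to 1610 s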). To be noted: recombinant KvBeta, 4-cyanobenzaldehyde reduction, at 10 µM, stronger effect = higher value.
For assay [5] the target is unchanged. The experiment in a line: KvBeta positive modulators, primary screen, biochemical, NADPH fluorescence (AID 623;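 active = NADPH fluorescence slope more negative than the mean of all samples by about 3 SD, 99.7% confidence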;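 also: fluorescence intensity change per second fitted from 20 to 320 s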). Conditions: Recombinant KvBeta, NADPH fluorescence decrease slope, 10 min; at 10 µM; stronger effect = lower value.
For assay [6], the target named is Muscarinic acetylcholine receptor M4 (Homo sapiens) (UniProt P08173). Briefly: compounds altering M4/GIRK thallium flux, either direction, primary screen, M4 allosteric agonist project, cell-based, HEK293 M4/GIRK, BTC-AM (AID 625).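 Also: thallium influx through GIRK channels coupled to M4 in HEK293 cells with BTC-AM dye.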 Conditions: at 10 µM, actives lie on both sides. Put shortly:
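assay system = HEK293 cells with M4 receptor and GIRK channels | medium = pH 7.3 thallium assay buffer | doses = 10 µM final, single point | timing = cells overnight at 37 °C, BTC-AM loading 1 h, reads 2 min total | signal = BTC-AM fluorescence, 1 Hz kinetic reads | read-out = post-addition slope, 15–24 s, of baseline-normalized fluorescence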

A short description of assay [7]: inhibitors of Sendai virus-induced IRF3 signaling, primary screen, TLR/RLR signaling modifier project, cell-based, Sendai virus stimulus, luciferase, 10K MLSCN set (AID 602276;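 active = inhibition at or above 50% at 10 µM; inactive = inhibition below 50%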;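 also: firefly luciferase from ISG56 promoter only with Renilla not read in this screen; 0% = Sendai virus plus DMSO and 100% = medium plus DMSO without virus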). To be noted: HEK293 RL24 IRF3 luciferase reporter, at 10 µM, stronger effect = higher value. A general note: In a reporter assay the amount or activity of a reporter protein is the signal.
Assay [8] is described as follows: inhibitors of poly I:C-induced TLR3 signaling, primary screen, cell-based, poly I:C stimulus, luciferase, 10K MLSCN set (AID 602277;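 active = inhibition of the reporter signal at or above 50%; inactive = inhibition below 50%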). Conditions: HEK293-TLR3 RL24 IRF3 luciferase reporter, at 10 µM, stronger effect = higher value.

Chain of Muscarinic acetylcholine receptor M4 (Homo sapiens) (P08173 whole entry, looked up): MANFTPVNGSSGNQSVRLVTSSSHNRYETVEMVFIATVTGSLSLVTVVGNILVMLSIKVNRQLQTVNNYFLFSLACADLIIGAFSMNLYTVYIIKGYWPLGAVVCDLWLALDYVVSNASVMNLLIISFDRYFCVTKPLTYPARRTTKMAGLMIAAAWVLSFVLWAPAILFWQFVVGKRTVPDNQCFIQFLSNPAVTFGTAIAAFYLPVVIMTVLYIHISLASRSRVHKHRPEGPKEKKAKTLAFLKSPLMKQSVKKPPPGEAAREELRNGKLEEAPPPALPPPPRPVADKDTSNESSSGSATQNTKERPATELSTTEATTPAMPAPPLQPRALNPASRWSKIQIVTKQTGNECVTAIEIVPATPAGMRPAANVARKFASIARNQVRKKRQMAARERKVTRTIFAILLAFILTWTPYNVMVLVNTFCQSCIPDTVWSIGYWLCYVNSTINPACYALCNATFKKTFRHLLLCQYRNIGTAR
Chain of Voltage-gated potassium channel subunit beta-2 (Rattus norvegicus) (P62483 whole entry, looked up): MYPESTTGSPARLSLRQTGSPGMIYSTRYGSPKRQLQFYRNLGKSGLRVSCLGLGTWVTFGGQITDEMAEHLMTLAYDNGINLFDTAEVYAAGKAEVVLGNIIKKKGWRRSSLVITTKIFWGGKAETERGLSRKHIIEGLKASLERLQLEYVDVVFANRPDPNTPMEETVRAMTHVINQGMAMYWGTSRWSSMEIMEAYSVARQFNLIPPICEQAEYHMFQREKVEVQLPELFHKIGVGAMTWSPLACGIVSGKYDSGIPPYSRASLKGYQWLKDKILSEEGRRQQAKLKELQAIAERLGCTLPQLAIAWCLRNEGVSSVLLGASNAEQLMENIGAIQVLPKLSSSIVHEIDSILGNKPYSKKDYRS

For `CCC(C)NC(=O)CSC1=Nc2ccccc2C2=NC(CC(=O)NCc3ccccc3)C(=O)N12` (centres undefined), the cell count in assay [1] was 651. Also, the inhibition (usually the drop in the measured response relative to a control, in per cent) in assay [1] is -7.5% (inactive); in assay [3], -58.9% (inactive); in assay [7], 10.6% (inactive); in assay [8], 26.5% (inactive). In addition, the inhibition of aggregation in assay [2] is -9% (inactive). The nuclei count in assay [2] amounted to 55.7%; in assay [3] it was 89.6%. In addition, the fluorescence slope in assay [4] was -0.461 (inactive); in assay [6], 0.00538 (inactive). The NADPH fluorescence slope in assay [5] was -1.4e-05 (inactive).

Turning to `CN(C)C(=O)CN(c1ccc(F)c(Cl)c1)S(C)(=O)=O`, in assay [1], the cell count came out at 352. The inhibition in assay [1] is -2.1% (inactive); in assay [3] it was 5.1% (inactive); in assay [7], 1.05% (inactive); in assay [8], 9.43% (inactive). Further, the inhibition of aggregation in assay [2] is -0.4% (inactive). Besides, the nuclei count in assay [2] is 104%; in assay [3] it was 109%. Moreover, the fluorescence slope in assay [4] is -0.56 (inactive); in assay [6], 0.00357 (inactive). The NADPH fluorescence slope in assay [5] was -8.3e-05 (inactive).

On to `CN(C(=O)c1ccccn1)c1nnc(-c2ccncc2)s1`, for which the cell count in assay [1] is 551. For the same compound, the inhibition in assay [1] was 5% (inactive); in assay [3], -35.7% (inactive); in assay [7] it was 6.96% (inactive); in assay [8], -3.15% (inactive). The inhibition of aggregation in assay [2] was -7.6% (inactive). The nuclei count in assay [2] turned out to be 111%; in assay [3], 109%. Further, the fluorescence slope in assay [4] was -0.267 (inactive); in assay [6] it was 0.00597 (inactive). For the same compound, the NADPH fluorescence slope in assay [5] was -1.3e-05 (inactive).

Take `O=C(c1ccc2c(c1)OCO2)N1CCNc2ccccc2C1`: the cell count in assay [1] is 518. Moreover, the inhibition is -0.5% (inactive) in assay [1], -14.3% (inactive) in assay [3], 8.51% (inactive) in assay [7] and 2.68% (inactive) in assay [8]. For the same compound, the inhibition of aggregation in assay [2] was 21.2% (inactive). The nuclei count in assay [2] was determined as 91%; in assay [3] it was 85.2%. Further, the fluorescence slope in assay [4] is -0.559 (inactive); in assay [6], 0.00561 (inactive). For the same compound, in assay [5], the NADPH fluorescence slope was -3.1e-05 (inactive).

For `CC(=O)Nc1nc(C)c(-c2csc(Nc3ccc(O)cc3)n2)s1`, in assay [1], the cell count was found to be 547. Besides, the inhibition in assay [1] was 1.5% (inactive); in assay [3], -154% (inactive); in assay [7] it was 20.1% (inactive); in assay [8] it was 9.01% (inactive). Besides, the inhibition of aggregation in assay [2] is 33.1% (inactive). Further, the figures for the nuclei count in assay [2] and in assay [3] were 99.7% and 164%, respectively. Also, the figures for the fluorescence slope in assay [4] and in assay [6] were -0.556 (inactive) and 0.00314 (inactive), respectively. Moreover, the NADPH fluorescence slope in assay [5] was -2.7e-05 (inactive).

On to `CN(C)C(=O)C12CCC(C)(c3nc4ccccc4nc31)C2(C)C` (centres undefined), for which, in assay [1], the cell count was 504. The inhibition was -6.5% (inactive) in assay [1], -59.3% (inactive) in assay [3], -7.12% (inactive) in assay [7] and -15.4% (inactive) in assay [8]. Also, in assay [2], the inhibition of aggregation is -24% (inactive). The nuclei count in assay [2] stood at 97%; in assay [3], 112%. The fluorescence slope in assay [4] was -0.492 (inactive); in assay [6], 0.00404 (inactive). Also, the NADPH fluorescence slope in assay [5] is -2e-05 (inactive).

Regarding `O=C(CCn1c(=O)sc2ccccc21)Nc1cccnc1`, in assay [1], the cell count turned out to be 572. Moreover, the inhibition in assay [1] was -7.6% (inactive); in assay [3], -11.2% (inactive); in assay [7] it was 8.62% (inactive); in assay [8] it was 10.8% (inactive). Also, in assay [2], the inhibition of aggregation is 20.2% (inactive). Further, the nuclei count is 81.9% in assay [2] and 110% in assay [3]. The fluorescence slope in assay [4] was -0.443 (inactive); in assay [6], 0.00603 (inactive). Further, the NADPH fluorescence slope in assay [5] was 0.000131 (inactive).

`CCNC(=O)C1CC(=O)N(Cc2ccc3c(c2)OCO3)C(=Nc2ccc(OCC)cc2)S1` (centres undefined): the cell count in assay [1] was determined as 577. The inhibition is -3.7% (inactive) in assay [1], -3.2% (inactive) in assay [3], 17.9% (inactive) in assay [7] and 21.2% (inactive) in assay [8]. The inhibition of aggregation in assay [2] is 13.6% (inactive). In addition, the nuclei count in assay [2] stood at 108%; in assay [3], 119%. For the same compound, the values for the fluorescence slope in assay [4] and in assay [6] were -0.588 (inactive) and 0.00371 (inactive), respectively. In addition, the NADPH fluorescence slope in assay [5] is 1.7e-05 (inactive).

Turning to `COCCCn1c(SCC(=O)N2CCc3ccccc32)nnc1-c1ccoc1C`, the cell count in assay [1] turned out to be 238. The inhibition is -3.2% (inactive) in assay [1], 42.5% (inactive) in assay [3], 20.2% (inactive) in assay [7] and 19.6% (inactive) in assay [8]. The inhibition of aggregation in assay [2] was 2.7% (inactive). For the same compound, the nuclei count in assay [2] and in assay [3] was 56.1% each time. Further, the fluorescence slope is -0.548 (inactive) in assay [4] and 0.00429 (inactive) in assay [6]. Besides, in assay [5], the NADPH fluorescence slope is -5.6e-05 (inactive).

In the case of `CC(C)OC(=O)CSc1nnc(Cc2ccccc2)n1Cc1ccco1`, the cell count in assay [1] was 726. Further, the inhibition in assay [1] was 28.5% (active); in assay [3], 44% (inactive); in assay [7] it was 10.9% (inactive); in assay [8] it was 6.75% (inactive). In addition, in assay [2], the inhibition of aggregation is -13% (inactive). Moreover, the results for the nuclei count in assay [2] and in assay [3] were 106% and 100%, respectively. Besides, the fluorescence slope was -0.419 (inactive) in assay [4] and 0.0048 (inactive) in assay [6]. Moreover, in assay [5], the NADPH fluorescence slope is -2.4e-05 (inactive).

For `CCOC(=O)COc1ccc(S(=O)(=O)Nc2ccc3c(c2)OCO3)cc1`, in assay [1], the cell count amounted to 408. Also, the inhibition in assay [1] was 9.5% (inactive); in assay [3], -137% (inactive); in assay [7], 12.4% (inactive); in assay [8], 19.9% (inactive). The inhibition of aggregation in assay [2] is 3.4% (inactive). For the same compound, the values for the nuclei count in assay [2] and in assay [3] were 98.2% and 115%, respectively. The fluorescence slope in assay [4] was -0.588 (inactive); in assay [6] it was 0.00399 (inactive). The NADPH fluorescence slope in assay [5] was -0.000101 (inactive).

As to `O=C(O)CCCNS(=O)(=O)c1ccc(NCc2ccccc2)c(C(=O)O)c1`, in assay [1], the cell count is 687. Moreover, the inhibition in assay [1] is 6.7% (inactive); in assay [3], 7% (inactive); in assay [7] it was 10.5% (inactive); in assay [8], 10.3% (inactive). Also, the inhibition of aggregation in assay [2] was 2.8% (inactive). In addition, the nuclei count in assay [2] turned out to be 87.1%; in assay [3], 91.1%. The results for the fluorescence slope in assay [4] and in assay [6] were -0.343 (inactive) and 0.00502 (inactive), respectively. Moreover, the NADPH fluorescence slope in assay [5] was -5e-05 (inactive).

As to `O=C(O)C1CSC2c3ccccc3C(=O)N12` (centres undefined), the cell count in assay [1] stood at 729. For the same compound, the inhibition in assay [1] is -4.7% (inactive); in assay [3], -66.8% (inactive); in assay [7], 11.2% (inactive); in assay [8] it was 19% (inactive). The inhibition of aggregation in assay [2] was -3.2% (inactive). Besides, the nuclei count stood at 96.3% in assay [2] and 107% in assay [3]. In addition, the fluorescence slope in assay [4] was -0.577 (inactive); in assay [6], 0.00676 (inactive). The NADPH fluorescence slope in assay [5] is -6.7e-06 (inactive).

Regarding `CCOc1ccccc1NC(=O)C1CCCN(C(=O)NCc2ccccc2)C1` (centres undefined), the cell count in assay [1] was 684. The inhibition is -7.7% (inactive) in assay [1], -96.5% (inactive) in assay [3], 5.61% (inactive) in assay [7] and -20.5% (inactive) in assay [8]. The inhibition of aggregation in assay [2] is -15.4% (inactive). Besides, the nuclei count in assay [2] was found to be 114%; in assay [3] it was 106%. The values for the fluorescence slope in assay [4] and in assay [6] were -0.448 (inactive) and 0.00645 (inactive), respectively. The NADPH fluorescence slope in assay [5] is 8e-05 (inactive).
